Data taken from ChEMBL document CHEMBL4145605, “Evodialones A and B: Polyprenylated Acylcyclopentanone Racemates with a 3-Ethyl-1,1-diisopentyl-4-methylcyclopentane Skeleton from Evodia lepta” (2018).
≈ marks a conversion by molar mass, not a printed value.

Legend:
Assay type in all cases: functional
Staphylococcus aureus = experiment: Antibacterial activity against Staphylococcus aureus ATCC 25923 measured after 16 hrs by turbidimetric method; settings: ATCC 25923, 16 h
Method in brief: (§1)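 In vitro panel of four Gram-positive bacteria, three Gram-negative bacteria and six fungal strains. Activity is reported as MIC in μM. Culture and assay protocols follow an earlier method, with details in the Supporting Information.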

[1] = system: Staphylococcus epidermidis; experiment: Antibacterial activity against Staphylococcus epidermidis ATCC 12228 measured after 16 hrs by turbidimetric method; settings: ATCC 12228, 16 h; method in brief: as §1
Bacillus subtilis = experiment: Antibacterial activity against Bacillus subtilis ATCC 21332 measured after 16 hrs by turbidimetric method; settings: ATCC 21332, 16 h; method in brief: as §1
Enterococcus faecalis = experiment: Antibacterial activity against Enterococcus faecalis ATCC 29212 measured after 16 hrs by turbidimetric method; settings: ATCC 29212, 16 h; method in brief: as §1
Escherichia coli = experiment: Antibacterial activity against Escherichia coli ATCC 25922 measured after 16 hrs by turbidimetric method; settings: ATCC 25922, 16 h; method in brief: as §1
Klebsiella pneumoniae = experiment: Antibacterial activity against Klebsiella pneumoniae ATCC 700603 measured after 16 hrs by turbidimetric method; settings: Klebsiella pneumoniae, 700603, 16 h; method in brief: as §1
Enterobacter cloacae = experiment: Antibacterial activity against Enterobacter cloacae ATCC 700323 measured after 16 hrs by turbidimetric method; settings: ATCC 700323, 16 h; method in brief: as §1
Candida parapsilosis = experiment: Antifungal activity against Candida parapsilosis ATCC 22019 measured after 48 hrs by turbidimetric method; settings: Lodderomyces parapsilosis, ATCC 22019, 48 h; method in brief: as §1
Nakaseomyces glabratus = experiment: Antifungal activity against Candida glabrata ATCC 2001 measured after 48 hrs by turbidimetric method; settings: CBS 138, 48 h; method in brief: as §1
[2] = system: Meyerozyma guilliermondii; experiment: Antifungal activity against Candida guilliermondii ATCC 6260 measured after 48 hrs by turbidimetric method; settings: ATCC 6260, 48 h; method in brief: as §1
Clavispora lusitaniae = experiment: Antifungal activity against Candida lusitaniae ATCC 34449 measured after 48 hrs by turbidimetric method; settings: ATCC 34449, 48 h; method in brief: as §1
Pichia kudriavzevii = experiment: Antifungal activity against Candida krusei ATCC 6258 measured after 48 hrs by turbidimetric method; settings: ATCC 6258, 48 h; method in brief: as §1
Candida albicans = experiment: Antifungal activity against Candida albicans ATCC 60193 measured after 48 hrs by turbidimetric method; settings: ATCC 60193, 48 h; method in brief: as §1

| MIC (Staphylococcus aureus) | MIC [1] | MIC (Bacillus subtilis) | MIC (Enterococcus faecalis) | MIC (Escherichia coli) | MIC (Klebsiella pneumoniae) | MIC (Enterobacter cloacae) | MIC (Candida parapsilosis) | MIC (Nakaseomyces glabratus) | MIC [2] | MIC (Clavispora lusitaniae) | MIC (Pichia kudriavzevii) | MIC (Candida albicans) | SMILES |
| --- | --- | --- | --- | --- | --- | --- | --- | --- | --- | --- | --- | --- | --- |
| > 200 µM | > 200 µM | > 200 µM | > 200 µM | > 200 µM | > 200 µM | > 200 µM | 17.1 µM (≈ 6.27 µg/mL) | 34.2 µM (≈ 12.5 µg/mL) | 68.3 µM (≈ 25 µg/mL) | 68.3 µM (≈ 25 µg/mL) | 137 µM (≈ 50.1 µg/mL) | 137 µM (≈ 50.1 µg/mL) | COC(=O)[C@]1(O)C(=O)[C@]2(CC=C(C)C)C[C@@H](O)C(C)(C)OC2=C1C(C)=O |
| > 200 µM | > 200 µM | > 200 µM | > 200 µM | > 200 µM | > 200 µM | > 200 µM | > 200 µM | > 200 µM | > 200 µM | > 200 µM | > 200 µM | > 200 µM | COC(=O)[C@@]1(O)C(=O)[C@@]2(CC=C(C)C)C[C@@H](O)C(C)(C)OC2=C1C(C)=O |
| > 200 µM | > 200 µM | > 200 µM | > 200 µM | > 200 µM | > 200 µM | > 200 µM | 17.1 µM (≈ 6.27 µg/mL) | 34.2 µM (≈ 12.5 µg/mL) | 34.2 µM (≈ 12.5 µg/mL) | 68.3 µM (≈ 25 µg/mL) | 137 µM (≈ 50.1 µg/mL) | 137 µM (≈ 50.1 µg/mL) | COC(=O)[C@@]1(O)C(=O)[C@@]2(CC=C(C)C)C[C@H](O)C(C)(C)OC2=C1C(C)=O |
|  |  |  |  |  |  |  | < 0.5 µM | < 0.5 µM | < 0.5 µM | 8.7 µM (≈ 8.04 µg/mL) | < 0.5 µM | < 0.5 µM | C[C@@H]1[C@H](O)[C@@H](C)/C=C/C=C/C=C/C=C/C=C/C=C/C=C/[C@H](O[C@@H]2O[C@H](C)[C@@H](O)[C@H](N)[C@@H]2O)C[C@@H]2O[C@](O)(C[C@@H](O)C[C@@H](O)[C@H](O)CC[C@@H](O)C[C@@H](O)CC(=O)O[C@H]1C)C[C@H](O)[C@H]2C(=O)O [AMPHOTERICIN B] |
